This is a sample that favours compounds with a hit; in the whole collection about 9.5% have one here.
M1 ag: activates the M1 muscarinic receptor | CHO-M1 cells, Fluo-4 calcium fluorescence, agonist mode; active compounds read high | actives 3% (n = 64,000) | B-score at 10 µM | AID 626;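 active = fluorescence rise, raw or as B-score row- and column-corrected plate score, outside the 99.7% band of its plate's samples, either direction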
HEK293 NFkB inh: inhibitors of the PMA/ionomycin-induced NF-kB reporter in HEK293 cells. inhibition, % at 3 µM. HEK-293 NF-kB luciferase reporter, luminescence. actives 0.21% (n = 62,000);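 active = inhibition above the mean of all tested compounds plus 3 SD, cut at about 40% in these data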;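 also: 0% = stimulated DMSO wells and 100% = 10 µM reference inhibitor 5653914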
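Material: HEK-293 cells with stable firefly luciferase reporter driven by four HIV NF-kB elements / Also added: PMA plus ionomycin mix as NF-kB-activating stimulus / Compound dosing: 3 µM once, 0.30% DMSO / Times: 1 h pretreatment, 16 h stimulation, 37 °C / Signal: luminescence / Evaluation: per-plate % inhibition versus controls / Benchmarks: DMSO and 10 µM reference inhibitor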
M1 antagonist: M1 muscarinic receptor (rat) antagonism; actives 3.4% (n = 64,000); B-score at 10 µM; P08482; CHO-M1 cells, Fluo-4 calcium, ACh EC80 antagonist mode; active compounds read low; AID 628;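 active = calcium fluorescence response, raw or row-and-column corrected B-score, differing from the plate sample mean either way at a set confidence level, mostly lower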
Target sequence (P08482 whole entry, looked up): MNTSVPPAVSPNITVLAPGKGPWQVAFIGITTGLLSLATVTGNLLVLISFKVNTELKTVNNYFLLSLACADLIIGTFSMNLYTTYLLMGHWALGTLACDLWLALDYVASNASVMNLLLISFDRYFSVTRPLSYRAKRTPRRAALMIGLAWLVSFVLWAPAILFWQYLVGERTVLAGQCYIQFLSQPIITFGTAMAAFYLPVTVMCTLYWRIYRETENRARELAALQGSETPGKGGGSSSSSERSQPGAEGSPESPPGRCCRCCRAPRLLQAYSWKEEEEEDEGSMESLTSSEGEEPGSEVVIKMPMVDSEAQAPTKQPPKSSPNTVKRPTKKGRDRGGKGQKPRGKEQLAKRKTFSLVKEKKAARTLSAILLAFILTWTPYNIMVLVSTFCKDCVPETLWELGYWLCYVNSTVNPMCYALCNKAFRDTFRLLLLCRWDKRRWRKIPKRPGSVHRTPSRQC
Jurkat tox 60K: cytotoxicity toward Jurkat cells | inhibition, % at 4 µM | Jurkat E6.1 viability, ATP luminescence, 48 h | AID 463 | actives 1.2% (n = 56,000);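 active = inhibition above the mean inhibition of all tested compounds plus 3 SD, cut at about 28% in these data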
Htt clearance: compounds clearing mutant huntingtin protein. inhibition, % at 1.5 µM. HeLa Exon1htt(103Q)mCFP, aggregate imaging; zero = plate's median compound well. actives 0.42% (n = 47,000);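 active = inhibition of aggregate fluorescence above about 70%, also judged a hit by eye on the cell image, limit read from the data, passing the limit was not always enough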;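 also: cells exposed to compound for three days before fixation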
D1 allo mod: D1 dopamine receptor (human) allosteric modulation; P21728; HEK293 D1, CRE-luciferase, dopamine EC30 potentiation; actives deviate in either direction; B-score at 10 µM; actives 5.9% (n = 58,000); AID 641;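 active = luminescence count or its row- and column-corrected plate score outside the 99.7% band of the plate's sample wells, on either side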
An asterisk follows results filed as active; / = not tested or not shown.

SMILES | M1 ag | HEK293 NFkB inh | M1 antagonist | Jurkat tox 60K | Htt clearance | D1 allo mod
Cc1cc(C)c2c(N)c(C(=O)Nc3nccs3)sc2n1 | -0.093 | -19 | 0.034 | 3 | -27 | -6.6*
O=C(O)c1cccc(COc2ccc(CO)cc2Cl)c1 | 0 | 94* | -1.8 | 7 | / | -7.1*
O=C(c1ccco1)N1CCN(C(c2ccccc2Cl)c2nnnn2Cc2ccco2)CC1 (centres undefined) | 12* | 11 | -0.63 | 3 | / | /
CC1CCC(NC(=O)C2CCN(C(=O)NC3CCCCC3)CC2)CC1 (centres undefined) | 0.24 | 20 | -0.38 | -4 | / | -0.54
CCn1cc(C(=O)NC2CCCC2)c(=O)c2cc(S(=O)(=O)N3CCOCC3)ccc21 | -0.46 | 18 | -0.16 | -6 | / | 2.8
COc1ccc(C(=O)Nc2cccc(C)c2)cc1 | 0.59 | -30 | 0.72 | 1 | -30 | -3.5*
CC(NC(=O)Cn1c(=O)oc2cc(S(=O)(=O)N3CCCC3)ccc21)c1ccccc1 (centres undefined) | / | / | / | / | 39 | /
COc1cccc(OC)c1OCC(O)CN1CCN(c2ccccc2)CC1 (centres undefined) | -0.0034 | -1 | 0.41 | -3 | / | -2.9
Cc1cc(C)nc(NS(=O)(=O)c2ccc(Br)cc2)n1 | -0.11 | 23 | -0.43 | -3 | / | 0.85
Cc1c(NS(C)(=O)=O)c(=O)n(-c2ccccc2)n1C | -1 | 20 | -1.1 | -4 | / | -0.75
Cc1cc(C2C(=O)C(C(=O)c3ccc(Cl)cc3)C(=O)CC2(C)C)on1 (centres undefined) | 0.064 | 8 | 0.22 | -7 | / | -0.035
COc1ccc2c(c1)sc1nc(-c3ccccc3)cn12 | 0.011 | 67* | -0.69 | 100* | / | -7.3*
O=C(Cn1c(=O)sc2ccccc21)Nc1ccccc1C(=O)O | -0.5 | -1 | -0.92 | / | / | 0.62
COc1ccc(N2CCN(C(=O)C(C)(C)Oc3ccc(Cl)cc3)CC2)cc1 | 0.078 | 4 | -0.4 | 4 | 38 | 0.25
O=C(Nc1nc(=S)ss1)c1ccc(Cl)cc1Cl | / | / | / | / | -2 | /
c1ccc(CCn2c(C3CC3)nc3ccccc32)cc1 | / | / | / | / | -8 | /
COc1ccc(S(=O)(=O)N2CCCN(CC(=O)C(C)(C)C)CC2)cc1 | 0.21 | 13 | 0.0015 | 8 | / | 1.5
O=C(O)c1ccc(COc2ccc(CO)cc2Cl)cc1 | 0.78 | -8 | -0.82 | 4 | / | -0.079
COc1cc(C)nc(N2CCCC(C(=O)NC3CCC(C)CC3)C2)n1 (centres undefined) | 1.1 | -9 | -16* | -3 | / | -0.017
CCCc1nc(SCC(N)=O)[nH]c(=O)c1CC | -0.31 | 15 | 0.026 | / | / | -2.8*
CC1CCc2nc(NC(=O)CN3CCN(c4ccccc4)CC3)sc2C1 (centres undefined) | -0.029 | 6 | -0.039 | -8 | -34 | 0.052
OC(CCCCN1CCCCC1)c1ccccc1 (centres undefined) | 0.2 | 4 | 0.086 | -2 | / | -0.3
Cn1c(=O)c2c(SCC(=O)N3CCC(Cc4ccccc4)CC3)nc(C3CC3)nc2n(C)c1=O | 0.12 | 21 | 0.44 | -2 | / | -5.7*
Cc1cccc(NC(=O)Cn2c(C)c(C#N)c3ccccc32)c1C | -0.41 | 17 | 0.17 | 10 | -3 | -0.36
CCC1Oc2ccc(C)cc2N(CC(=O)N(Cc2cccnc2)Cc2ccc(C)o2)C1=O (centres undefined) | 4.4* | 10 | -1.5 | 5 | -19 | -0.053
SMILES | M1 ag | HEK293 NFkB inh | M1 antagonist | Jurkat tox 60K | Htt clearance | D1 allo mod
CN(C)c1ccc(C2=NOC(CN3C(=O)c4ccccc4S3(=O)=O)C2)cc1 (centres undefined) | 0.31 | -36 | 0.073 | 4 | -26 | -5.7*
CCc1ccc(OCc2nc(-c3ccccn3)no2)c(Br)c1 | 0.6 | -45 | 0 | 5 | -14 | -5*
O=C(NCCCN1CCN(c2ccc(F)cc2)CC1)c1cccc(N2CCCC2=O)c1 | -0.69 | 0 | 0.83 | 5 | 57 | -6.1*
CCOC(=O)C1CCN(CC(=O)Nc2c(C(=O)OC)[nH]c3ccc(Cl)cc23)CC1 | 0.37 | 16 | -0.2 | 44* | 6 | 0.23
Cc1oc(-c2ccc(Cl)cc2)nc1CN1CCC(C(=O)NCc2ccco2)CC1 | 0.65 | 7 | -0.32 | -9 | / | -3.2*
CSCc1nnc(NC(=O)c2ccc(S(=O)(=O)N(CC(C)C)CC(C)C)cc2)o1 | -0.86 | 20 | 0.44 | 88* | / | 0.11
CCCCOc1ccccc1-c1cc(C(=O)O)[nH]n1 | 0.54 | 0 | 0.54 | -4 | 52 | 0.39
COc1cc(C2=NOC(C(=O)NCc3ccc(F)cc3)C2)cc(OC)c1OC (centres undefined) | -1.7 | 30 | -0.083 | 96* | -217 | 3.8
O=S(=O)(CCSc1nc2ccccc2o1)c1nc2ccccc2s1 | -0.78 | 20 | -0.9 | 64* | / | -2.6
CSCC[C@H](NC(=O)OC(C)(C)C)c1nnc(SCC(=O)Nc2c(C)cccc2C)o1 | 1 | 9 | 2* | 2 | 40 | -0.99
Clc1ccc(-n2ncc3c(N4CCCCCC4)ncnc32)cc1 | -0.025 | 48* | 0.36 | 4 | / | -8.6*
Cc1ccc(NS(=O)(=O)c2cccc(C(=O)Nc3cc(C)on3)c2)cc1 | 1.8 | 14 | 0.3 | / | / | -0.84
Cc1ccc(C2NC(=O)c3ccccc3N2)s1 (centres undefined) | -0.016 | -17 | -0.56 | 75* | / | -0.2
Cn1cnnc1SCC(=O)Nc1sc2c(c1C#N)CCCCC2 | -0.36 | -10 | -0.17 | 3 | / | -0.26
Nc1ccc(-c2nc3c(Cl)cc(N)cc3[nH]2)cc1 | 0.41 | 16 | 0.78 | 9 | -54 | -2.6*
CC(=O)N1CCc2cc(S(=O)(=O)NC(CC(C)C)C(=O)Nc3cc(C)ccn3)ccc21 (centres undefined) | 0.29 | 20 | 0.66 | -1 | / | -4*
CCN1CCN(C(=O)CN(c2ccccc2C)S(C)(=O)=O)CC1 | 0.054 | -7 | -0.24 | 0 | / | -0.63
CC(=O)Nc1ccc(-c2nnc(SCC(=O)NCc3ccco3)n2C)cc1 | / | / | / | / | 0 | /
CSc1nc2c(c(C(F)(F)F)n1)CC(C)CC2 (centres undefined) | / | / | / | / | 3 | /
COc1ccc(NC(=O)c2cc(-c3cccnc3)nc3ccc(C)cc23)cc1OC | / | / | / | / | 4 | /
O=C(Oc1ccc2c(c1)OCO2)c1cc2c(s1)CCC2 | 0.57 | 2 | 0.54 | 43* | / | -1.6
CCOc1ccc(Nc2nc(C)cc(C)c2C#N)cc1 | 1.4 | 18 | 0.016 | 1 | 77* | 0.063
N#Cc1c(/N=C/c2ccco2)sc2c1CCCCC2 | 0.78 | -6 | -0.54 | 4 | / | -4.2*
Oc1ccc(Cl)cc1CNc1ccc(Br)cn1 | -0.55 | -4 | -0.8 | 56* | 9 | 0.24
N=c1sccn1CC(=O)Nc1cccc2ccccc12 | / | / | / | / | -42 | /
COc1cccc(C=Nc2ccc3c(c2)OCCO3)c1O | 0.43 | 11 | 0.001 | 3 | / | -0.36
CCOC(=O)c1ccc(NS(=O)(=O)N2CCCCCC2)cc1 | -1.5 | 5 | -0.25 | -4 | 64 | 0.086
Cc1cc2nc(NC3=NCN(Cc4cccnc4)CN3)nc(C)c2cc1C | 0.54 | 8 | -3.2* | 12 | / | -0.22
Cc1ccsc1C(=O)Nc1nnc(-c2ccco2)o1 | -0.36 | 1 | 0.85 | 89* | / | -0.72
CCSc1ncccc1-c1nc2ccccc2[nH]1 | / | / | / | / | -44 | /
